The source made the active and inactive calls. The rule behind the calls is not given here.
How the values were obtained:
MDA-MB-231 [1] = assay: Induction of apoptosis in human MDA-MB-231 cells assessed as viable cells at 0.03 uM after 48 hrs by annexin V-FITC/propidium iodide staining-based flow cytometric analysis (reference value: 94.4%); type: functional; details: MDA-MB-231, 48 h, read-out: Activity
Method in brief: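 MDA-MB-231 cells (ATCC; medium with 10% FBS, 37 °C, 5% CO2) plated at 2 × 10^5 per six-well well and treated with a range of concentrations for 24 and 48 h at 37 °C. Cells harvested, washed with ice-cold PBS, stained with annexin V-FITC apoptosis detection kit and analysed by flow cytometry.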

MDA-MB-231 [2] = assay: Induction of apoptosis in human MDA-MB-231 cells assessed as late apoptotic cells at 0.1 uM after 48 hrs by annexin V-FITC/propidium iodide staining-based flow cytometric analysis (reference value: 4.25%); type: functional
MDA-MB-231 [3] = assay: Antiproliferative activity against human MDA-MB-231 cells assessed as inhibition of colony formation at >0.01 uM after 12 days by crystal violet staining-based assay; type: functional, cell-based
Method in brief: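 MDA-MB-231 cells plated at 5000 per well and treated the next day with vehicle or compound, medium refreshed every 4 days; after 12 days, colonies fixed in methanol, crystal violet stained and photographed.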

[4] = Terminal half life in Sprague-Dawley rat at 10 mg/kg, po by LC/MS analysis; type: ADME, organism-based; set-up: dose 10 mg/kg, route oral; details: in vivo, read-out: beta t1/2 (converted)
Method in brief: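 Male Sprague-Dawley rats fitted with jugular vein catheters and fasted overnight, then given a single 10 mg/kg oral gavage dose; n=5. Serial blood samples were spun at once to plasma and analysed by LC-MS/MS. Noncompartmental parameters were fitted.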

[5] = target: Serine/threonine-protein kinase TBK1 (Homo sapiens, UniProt Q9UHD2); assay: Inhibition of human TBK1
Chain of Serine/threonine-protein kinase TBK1 (Q9UHD2 whole entry): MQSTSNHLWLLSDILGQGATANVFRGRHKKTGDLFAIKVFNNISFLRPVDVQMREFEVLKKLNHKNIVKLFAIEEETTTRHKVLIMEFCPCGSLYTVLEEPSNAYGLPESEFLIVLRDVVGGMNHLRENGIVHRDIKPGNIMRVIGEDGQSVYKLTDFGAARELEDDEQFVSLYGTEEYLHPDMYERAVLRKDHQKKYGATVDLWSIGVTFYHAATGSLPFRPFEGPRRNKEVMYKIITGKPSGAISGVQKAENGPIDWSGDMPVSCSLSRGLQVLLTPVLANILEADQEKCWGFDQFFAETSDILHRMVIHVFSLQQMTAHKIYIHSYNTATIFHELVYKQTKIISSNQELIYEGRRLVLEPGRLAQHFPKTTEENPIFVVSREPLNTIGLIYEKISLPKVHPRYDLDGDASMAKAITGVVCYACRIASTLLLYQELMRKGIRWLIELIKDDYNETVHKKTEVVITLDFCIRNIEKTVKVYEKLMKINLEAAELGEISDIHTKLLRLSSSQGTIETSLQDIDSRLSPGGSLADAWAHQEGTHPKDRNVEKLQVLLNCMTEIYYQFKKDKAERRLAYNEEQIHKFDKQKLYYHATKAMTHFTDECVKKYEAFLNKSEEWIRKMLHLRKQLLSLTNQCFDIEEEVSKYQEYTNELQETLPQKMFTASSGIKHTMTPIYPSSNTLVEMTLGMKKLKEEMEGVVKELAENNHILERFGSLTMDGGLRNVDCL
Method in brief: (§1)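 Recombinant human protein kinases screened through the Eurofins KinaseProfiler service. IC50 values are means of two independent experiments.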

[6] = target: Glycogen synthase kinase-3 beta (Homo sapiens, UniProt P49841); assay: Inhibition of human GSK3beta; method in brief: as §1
Chain of Glycogen synthase kinase-3 beta (P49841 whole entry): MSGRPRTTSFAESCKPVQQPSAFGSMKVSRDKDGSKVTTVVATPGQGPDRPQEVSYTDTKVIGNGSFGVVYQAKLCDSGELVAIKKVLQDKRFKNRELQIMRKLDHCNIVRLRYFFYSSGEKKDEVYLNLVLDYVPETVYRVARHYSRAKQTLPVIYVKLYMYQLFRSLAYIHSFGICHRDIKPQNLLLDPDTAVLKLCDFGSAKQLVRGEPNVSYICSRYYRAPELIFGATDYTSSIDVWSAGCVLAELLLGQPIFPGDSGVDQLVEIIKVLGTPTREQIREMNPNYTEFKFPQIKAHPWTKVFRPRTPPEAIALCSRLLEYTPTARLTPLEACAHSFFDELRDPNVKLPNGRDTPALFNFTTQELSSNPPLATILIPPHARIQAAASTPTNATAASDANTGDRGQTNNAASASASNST

[7] = target: RAC-alpha serine/threonine-protein kinase (Homo sapiens, UniProt P31749); assay: Inhibition of human PKBalpha; method in brief: as §1
Chain of RAC-alpha serine/threonine-protein kinase (P31749 whole entry): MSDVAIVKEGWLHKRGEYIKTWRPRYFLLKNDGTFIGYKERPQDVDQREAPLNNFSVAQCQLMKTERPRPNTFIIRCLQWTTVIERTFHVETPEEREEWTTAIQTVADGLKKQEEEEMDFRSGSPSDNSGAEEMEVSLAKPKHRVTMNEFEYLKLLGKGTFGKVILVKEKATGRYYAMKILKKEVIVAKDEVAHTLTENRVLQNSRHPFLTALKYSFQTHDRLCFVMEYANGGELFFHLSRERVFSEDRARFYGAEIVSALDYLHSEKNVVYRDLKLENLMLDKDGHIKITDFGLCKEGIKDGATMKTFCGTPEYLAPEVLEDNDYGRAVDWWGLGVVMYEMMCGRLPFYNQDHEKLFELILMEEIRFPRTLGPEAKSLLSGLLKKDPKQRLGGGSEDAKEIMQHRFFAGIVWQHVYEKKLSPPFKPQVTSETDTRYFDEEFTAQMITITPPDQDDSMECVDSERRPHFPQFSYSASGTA

MDA-MB-435 = assay: Cytotoxicity against human MDA-MB-435 cells assessed as cell viability after 72 hrs by MTT assay; type: functional, cell-based; details: MDA-MB-435, 72 h
[8] = Cytotoxicity against human MDA-MB-436 cells assessed as cell viability after 72 hrs by MTT assay; type: functional, cell-based; details: MDA-MB-436, 72 h
MDA-MB-231 [9] = assay: Induction of apoptosis in human MDA-MB-231 cells assessed as viable cells at 0.03 uM after 24 hrs by annexin V-FITC/propidium iodide staining-based flow cytometric analysis (reference value: 95.5%); type: functional; details: MDA-MB-231, 24 h, read-out: Activity

## CCn1nc(C#Cc2cc(C(=O)Nc3ccc(CN4CCN(C)CC4)c(C(F)(F)F)c3)ccc2C)c2c(N)ncnc21
MDA-MB-231 [1]
  viability at 0.03 µM: 90.5%
MDA-MB-231 [2]
  Activity: 15.9%
MDA-MB-231 [3]
  inhibition: Active
[4]
  half-life: 766 min
[5]
  IC50: > 10 µM
[6]
  IC50: > 10 µM
[7]
  IC50: > 10 µM
MDA-MB-435
  IC50: 5 nM
[8]
  IC50: 316 nM
MDA-MB-231 [9]
  viability at 0.03 µM: 92.9%

— ChEMBL document CHEMBL3425429
